This passage reports Ki and Ratio Ki results from ChEMBL document CHEMBL1146368, “Development of selective inhibitors for anti-apoptotic Bcl-2 proteins from BHI-1” (Bioorg Med Chem, 2007).

The target in assay [1] is T1, Bcl-2-like protein 2 (Homo sapiens, UniProt Q92843).
T1 sequence (Q92843 whole entry): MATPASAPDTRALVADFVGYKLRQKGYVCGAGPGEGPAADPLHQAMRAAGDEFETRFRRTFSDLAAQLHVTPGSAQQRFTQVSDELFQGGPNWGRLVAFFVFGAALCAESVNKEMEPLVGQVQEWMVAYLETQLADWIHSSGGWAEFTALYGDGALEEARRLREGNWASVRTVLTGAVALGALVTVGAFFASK
Kind of assay: Displacement of Flu-Bak peptide from recombinant antiapoptotic Bcl-w protein by fluorescence polarization assay. A digest of the protocol:
(§1)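 Recombinant Ni-NTA-purified proteins from E. coli ER2566 (Bcl-2 lacking transmembrane domain). Oregon Green-labelled Bak BH3 peptide (50 nM in premix) is preincubated 1 h at 23 °C with protein for 60% complex (Bcl-2 1000 nM, Bcl-XL 880 nM, Bcl-w 1200 nM) in PBS pH 7.0 with 1 mM DTT. This is added to compound from 3-fold DMSO stocks (0.014–10 mM), incubated 1 h at 23 °C, and polarization read. Peptide-only background is subtracted. Ki is from the Wang equation; triplicates, run twice.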
In general terms: In fluorescence polarisation assays a small probe gives low polarisation when free and higher when bound to something large.

For assay [2], the species on record is Homo sapiens. The assay can be described thus: Selectivity for recombinant Bcl2 protein over recombinant Bcl-w protein.
In assay [3] the target is Apoptosis regulator Bcl-2 (Homo sapiens, UniProt P10415). Kind of assay: Displacement of Flu-Bak peptide from recombinant antiapoptotic Bcl2 protein by fluorescence polarization assay. A digest of the protocol:
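Recombinant Ni-NTA-purified proteins from E. coli ER2566 (Bcl-2 lacking transmembrane domain). This is added to compound from 3-fold DMSO stocks (0.014–10 mM), incubated 1 h at 23 °C, and polarization read. Peptide-only background is subtracted. Ki is from the Wang equation; triplicates, run twice.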

A short description of assay [4]: Displacement of Flu-Bak peptide from recombinant antiapoptotic Bcl-XL protein by fluorescence polarization assay. Also noted: species or system Homo sapiens. Put shortly: as §1
For assay [5], the species on record is Homo sapiens. The assay can be described thus: Selectivity for recombinant Bcl2 protein over recombinant Bcl-XL protein.
Assay [6] is filed under the species Homo sapiens. The assay can be described thus: Selectivity for recombinant Bcl-XL protein over recombinant Bcl-2 protein.
The species entered for assay [7] is Homo sapiens. The assay can be described thus: Selectivity for recombinant Bcl-w protein over recombinant Bcl-XL protein.

Each structure is given as a SMILES string.

Apoptosis regulator Bcl-2, sequence (P10415 whole entry, the tested form may be a part): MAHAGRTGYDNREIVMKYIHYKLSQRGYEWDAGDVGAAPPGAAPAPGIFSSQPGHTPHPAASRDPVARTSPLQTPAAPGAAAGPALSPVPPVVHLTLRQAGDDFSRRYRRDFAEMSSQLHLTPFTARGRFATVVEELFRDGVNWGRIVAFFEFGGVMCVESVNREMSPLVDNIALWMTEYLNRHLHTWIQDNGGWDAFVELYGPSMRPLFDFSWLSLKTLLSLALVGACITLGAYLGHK

What is called Ki is a dissociation constant, usually derived from enzyme kinetics or from competition with a known ligand. Regarding `O=C(O)CC[C@@H](C(=O)O)N1C(=O)/C(=C/c2ccc(Br)cc2)SC1=S`, the inhibition constant (Ki) in assay [1] came to 610 µM; in assay [3], 320 µM; in assay [4], 848 µM. Also, in assay [2], the Ratio Ki was 1.91.

Regarding `C/C(=C1/SC(=S)N([C@@H](CC(C)C)C(=O)O)C1=O)c1ccccc1`, the Ki in assay [1] amounted to 58.3 µM; in assay [3], 21.2 µM; in assay [4], 128 µM. For the same molecule, the Ratio Ki in assay [2] is 2.74.

As for `CCC/C(=C1/SC(=S)N([C@@H](CC(C)C)C(=O)O)C1=O)c1ccccc1`, the inhibition constant Ki in assay [1] is 24.1 µM; in assay [3], 13.5 µM; in assay [4], 41.3 µM. The Ratio Ki in assay [2] stood at 1.79.

With `C=CCOC(=O)[C@H](C)N1C(=O)/C(=C/c2ccc(Br)cc2)SC1=S`, the Ki was greater than 1000 µM in assay [1], 192 µM in assay [3] and 268 µM in assay [4]. Besides, the Ratio Ki in assay [5] is 1.4.

For `CC(C)C[C@@H](C(=O)O)N1C(=O)/C(=C/c2ccc(Br)cc2)SC1=S`, in assay [6], the Ratio Ki came out at 2.48. The figures for the inhibitory constant (Ki) in assay [1], in assay [3] and in assay [4] were 31.2 µM, 7.43 µM and 2.99 µM, respectively.

Take `COc1ccc2c(c[n+](C)c3c4cc5c(cc4ccc23)OCO5)c1OC` [CHELERYTHRINE CHLORIDE]: the Ki in assay [1] worked out at 106 µM; in assay [3] it was 171 µM; in assay [4] it was 96 µM.

Take `CCCC[C@H]1C(=O)O[C@H](C)[C@H](NC(=O)c2cccc(NC=O)c2O)C(=O)O[C@@H](C)[C@@H]1OC(=O)CC(C)C` [ANTIMYCIN A3]: the Ki came to 127 µM in assay [1] and 124 µM in assay [3].

Turning to `C[C@@H](C(=O)N1CCOCC1)N1C(=O)/C(=C/c2ccc(Br)cc2)SC1=S`, the results for the inhibition constant (Ki) in assay [1], in assay [3] and in assay [4] were 146 µM, 70 µM and 228 µM, respectively. Moreover, the Ratio Ki in assay [2] came to 2.01.

As for `C=CCOC(=O)[C@H](Cc1ccccc1)N1C(=O)C(=C(c2ccccc2)c2ccccc2)SC1=S`, the inhibitory constant (Ki) was found to be 116 µM in assay [1], 260 µM in assay [3] and 176 µM in assay [4]. The Ratio Ki in assay [7] was 1.52.

For `CSCC[C@@H](C(=O)O)N1C(=O)/C(=C/c2ccc(Br)cc2)SC1=S`, the Ki was 88 µM in assay [1], 69.6 µM in assay [3] and 134 µM in assay [4]. The Ratio Ki in assay [2] worked out at 1.26.

With `O=C(O)[C@H](Cc1c[nH]c2ccccc12)N1C(=O)/C(=C/c2ccc(Br)cc2)SC1=S`, the inhibition constant Ki in assay [1] is 54.2 µM; in assay [3], 2.85 µM; in assay [4] it was 32.8 µM. Moreover, the Ratio Ki in assay [5] stood at 11.5.

For `CCC/C(=C1/SC(=S)N([C@@H](Cc2ccccc2)C(=O)O)C1=O)c1ccccc1`, the Ki came out at 41.1 µM in assay [1], 12 µM in assay [3] and 27.9 µM in assay [4]. The Ratio Ki in assay [5] was 2.33.

For the molecule `CC(C)C[C@@H](C(=O)O)N1C(=O)C(=C(c2ccccc2)c2ccccc2)SC1=S`, the Ki came to 61.9 µM in assay [1], 57.8 µM in assay [3] and 68.8 µM in assay [4]. Moreover, the Ratio Ki in assay [2] was 1.07.

In the case of `CC(C)C[C@@H](C(=O)O)N1C(=O)/C(=C(\c2ccccc2)c2ccc(-c3ccccc3)cc2)SC1=S`, the Ki worked out at 6.98 µM in assay [1], 1.95 µM in assay [3] and 8.7 µM in assay [4]. Also, in assay [2], the Ratio Ki worked out at 3.58.

For `CC(C)C(C(=O)O)N1C(=O)/C(=C\c2ccc(Br)cc2)SC1=S` (stereo unspecified), the inhibitory constant (Ki) came out at 124 µM in assay [1], 43.4 µM in assay [3] and 133 µM in assay [4]. The Ratio Ki in assay [2] is 2.85.

In the case of `C[C@@H](C(=O)O)N1C(=O)/C(=C/c2ccc(Br)cc2)SC1=S`, the inhibition constant Ki came out at 243 µM in assay [1], 115 µM in assay [3] and 374 µM in assay [4]. The Ratio Ki in assay [2] turned out to be 2.11.

In the case of `O=C(O)[C@H](Cc1ccccc1)N1C(=O)/C(=C/c2ccc(Br)cc2)SC1=S`, in assay [6], the Ratio Ki is 2.65. Also, the inhibition constant (Ki) in assay [1] was determined as 21.5 µM; in assay [3], 14.2 µM; in assay [4], 5.35 µM.

As for `Cc1cc2c(C(C)C)c(O)c(O)c(C=O)c2c(O)c1-c1c(C)cc2c(C(C)C)c(O)c(O)c(C=O)c2c1O` [GOSSYPOL], the Ki in assay [1] worked out at 17.7 µM; in assay [4], 24.7 µM.

In the case of `C=CCOC(=O)[C@H](Cc1ccccc1)N1C(=O)/C(=C/c2ccc(Br)cc2)SC1=S`, the inhibition constant Ki was 56.8 µM in assay [1], greater than 1000 µM in assay [3] and 244 µM in assay [4]. Besides, the Ratio Ki in assay [7] amounted to 4.29.
